In ChEMBL document CHEMBL1123216, “Sustained brain-specific delivery of estradiol causes long-term suppression of luteinizing hormone secretion” (J Med Chem, 1986) one finds Concentration data, which are given here for three molecules.

What all share (type): functional, organism-based
Experiment [1] relates to Rattus norvegicus. Kind of experiment: Serum concentration of estradiol 24 days after intravenous administration in Orchidectomized rats. Put shortly:
(§1)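 Male rats were orchidectomized and 2 weeks later given a single iv dose (2.1 or 3.0 mg/kg, dimethyl sulfoxide vehicle). After decapitation at 12, 18 or 24 days, serum estradiol was measured by a published radioimmunoassay in modified form, in duplicate. Assay sensitivity limit was 20 pg/mL. Values are mean ± SEM, with the number of samples below the limit given per group.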

Experiment [2] has as its system Rattus norvegicus. Kind of experiment: Serum concentration of estradiol 18 days after intravenous administration in Orchidectomized rats. The method, boiled down:
as §1

Experiment [3] deals with Rattus norvegicus. Kind of experiment: Serum concentration of LH 12 days after intravenous administration in Orchidectomized rats. Put shortly:
(§2)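 Male rats given a single iv dose (2.1 or 3.0 mg/kg, dimethyl sulfoxide vehicle at 0.5 mL/kg) 2 weeks after orchidectomy. At 12, 18 or 24 days they were killed by decapitation and serum LH was measured by radioimmunoassay, expressed against reference preparation LH-RP-2. Samples assayed in duplicate; mean ± SEM, 6–7 animals per group.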

In experiment [4] the test system is Rattus norvegicus. Kind of experiment: Serum concentration of estradiol 12 days after intravenous administration in Orchidectomized rats. Put shortly:
as §1

In experiment [5] the test system is Rattus norvegicus. The experiment in a line: Serum concentration of LH 24 days after intravenous administration in Orchidectomized rats. Put shortly: as §2
Experiment [6] has as its system Rattus norvegicus. The experiment in a line: Serum concentration of LH 18 days after intravenous administration in Orchidectomized rats. The method, boiled down: as §2

For `CN1C=CCC(C(=O)O[C@H]2CC[C@H]3[C@@H]4CCc5cc(O)ccc5[C@H]4CC[C@]23C)=C1`, the Concentration was 0.0241 ng/mL in the experiment with Rattus norvegicus [1]; < 0.02 ng/mL in the experiment on Rattus norvegicus [2]; 0.8 ng/mL in the experiment on Rattus norvegicus [3]; 0.0259 ng/mL in the experiment with Rattus norvegicus [4]; 2.9 ng/mL in the experiment with Rattus norvegicus [5]; 1.7 ng/mL with Rattus norvegicus [6].

For the molecule `C[S+](C)[O-]`, the Concentration is 0.0244 ng/mL with Rattus norvegicus [1]; < 0.02 ng/mL in the experiment on Rattus norvegicus [2]; 6.8 ng/mL with Rattus norvegicus [3]; 0.0275 ng/mL with Rattus norvegicus [4]; 8.6 ng/mL in the experiment with Rattus norvegicus [5]; 12.4 ng/mL with Rattus norvegicus [6].

Consider `C[C@]12CC[C@@H]3c4ccc(O)cc4CC[C@H]3[C@@H]1CC[C@@H]2O`, for which the Concentration with Rattus norvegicus [1] is 0.0312 ng/mL; in the experiment with Rattus norvegicus [2], < 0.02 ng/mL; with Rattus norvegicus [3] it was 12.9 ng/mL; in the experiment with Rattus norvegicus [4] it was 0.0293 ng/mL; in the experiment on Rattus norvegicus [5], 11.6 ng/mL; in the experiment on Rattus norvegicus [6] it was 12.1 ng/mL.
